Experimental data published in ChEMBL document CHEMBL3352004, “(7-Benzyloxy-2,3-dihydro-1H-pyrrolo[1,2-a]indol-1-yl)acetic Acids as S1P1 Functional Antagonists” (ACS Med Chem Lett, 2014).
≈ marks a conversion by molar mass, not a printed value. Calls of active or inactive are those of the source. The rule behind the calls is not given here.

Assays:
[1] = target: T1, Sphingosine 1-phosphate receptor 1 (Homo sapiens, UniProt P21453); assay: Agonist activity at human S1P1 receptor assessed as cAMP accumulation by HTRF assay; type: functional
Summary of the method: (§1)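 S1P1 engagement measured as cyclase activity in a homogeneous time-resolved fluorescence (HTRF) assay.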

[2] = target: T1, Sphingosine 1-phosphate receptor 1; assay: Agonist activity at human S1P1 receptor assessed as cAMP accumulation by HTRF assay relative to S1P; type: functional
[3] = target: T1, Sphingosine 1-phosphate receptor 1; assay: Agonist activity at human S1P1 receptor by beta-arrestin recruitment assay
[4] = target: T1, Sphingosine 1-phosphate receptor 1; assay: Agonist activity at human S1P1 receptor by beta-arrestin recruitment assay relative to S1P
[5] = target: Sphingosine 1-phosphate receptor 2 (Homo sapiens, UniProt O95136); assay: Agonist activity at human S1P2 receptor by beta-arrestin recruitment assay
[6] = target: Sphingosine 1-phosphate receptor 3 (Homo sapiens, UniProt Q99500); assay: Agonist activity at human S1P3 receptor by beta-arrestin recruitment assay
[7] = target: T2, Sphingosine 1-phosphate receptor 4 (Homo sapiens, UniProt O95977); assay: Agonist activity at human S1P4 receptor by beta-arrestin recruitment assay
T2 sequence (O95977 whole entry): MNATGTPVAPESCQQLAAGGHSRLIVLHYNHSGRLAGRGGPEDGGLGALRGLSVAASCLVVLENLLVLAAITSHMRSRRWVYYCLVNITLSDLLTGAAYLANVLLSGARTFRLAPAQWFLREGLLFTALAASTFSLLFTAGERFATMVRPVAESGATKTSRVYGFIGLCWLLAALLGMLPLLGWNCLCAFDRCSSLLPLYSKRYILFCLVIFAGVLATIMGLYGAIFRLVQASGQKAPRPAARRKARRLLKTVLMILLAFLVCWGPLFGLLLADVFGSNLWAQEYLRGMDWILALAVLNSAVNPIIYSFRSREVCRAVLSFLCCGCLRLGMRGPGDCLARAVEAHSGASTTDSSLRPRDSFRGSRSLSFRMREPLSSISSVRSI

[8] = target: T3, Sphingosine 1-phosphate receptor 4 (Homo sapiens) (UniProt O95977); assay: Agonist activity at human S1P4 receptor by beta-arrestin recruitment assay relative to S1P
T3 sequence (whole entry): T2 sequence (O95977 whole entry)

[9] = target: T4, Sphingosine 1-phosphate receptor 5 (Homo sapiens, UniProt Q9H228); assay: Agonist activity at human S1P5 receptor by beta-arrestin recruitment assay
[10] = target: T4, Sphingosine 1-phosphate receptor 5; assay: Agonist activity at human S1P5 receptor by beta-arrestin recruitment assay relative to S1P
[11] = Systemic clearance in Sprague-Dawley rat at 1 mg/kg, iv; type: ADME, organism-based; set-up: dose 1 mg/kg, route intravenous; details: in vivo
[12] = Volume of distribution at steady state in Sprague-Dawley rat at 1 mg/kg, iv; type: ADME, organism-based; set-up: dose 1 mg/kg, route intravenous; details: in vivo, read-out: Vdss
[13] = Cmax in Sprague-Dawley rat at 1 mg/kg, po; type: ADME, organism-based; set-up: dose 1 mg/kg, route oral; details: in vivo
[14] = Tmax in Sprague-Dawley rat at 1 mg/kg, po; type: ADME, organism-based; set-up: dose 1 mg/kg, route oral; details: in vivo
[15] = AUC (0 to infinity) in Sprague-Dawley rat at 1 mg/kg, iv or at 1 mg/kg, po; type: ADME, organism-based; details: plasma
[16] = Elimination half life in Sprague-Dawley rat at 1 mg/kg, po; type: ADME, organism-based; set-up: dose 1 mg/kg, route oral; details: in vivo, read-out: beta t1/2 (converted)
[17] = Oral bioavailability in Sprague-Dawley rat at 1 mg/kg; type: ADME, organism-based; details: in vivo
[18] = Ratio of drug level in brain to plasma in Sprague-Dawley rat; type: ADME; details: read-out: BPR
Summary of the method: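 Abbreviated rat CNS distribution: a single 1.0 mg/kg oral dose, with brain and plasma drug levels measured over 6 h. Brain-to-plasma ratio derived from these levels.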

Rattus norvegicus [19] = species: Rattus norvegicus; assay: Reduction in lymphocyte count in Sprague-Dawley rat; type: functional, organism-based
Summary of the method: (§2)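 A PK/PD model relating plasma drug concentration to circulating lymphocyte counts was used to derive the plasma concentration that reduces lymphocytes by 50% (LL IC50, ng/mL).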

[20] = target: Sphingosine 1-phosphate receptor 1 (Mus musculus, UniProt O08530); assay: Agonist activity at mouse S1P1 receptor assessed as cAMP accumulation by HTRF assay; type: functional; summary of the method: as §1
[21] = target: Sphingosine 1-phosphate receptor 1 (Mus musculus) (UniProt O08530); assay: Agonist activity at mouse S1P1 receptor assessed as cAMP accumulation by HTRF assay relative to S1P; type: functional
[22] = target: Sphingosine 1-phosphate receptor 1 (Rattus norvegicus, UniProt P48303); assay: Agonist activity at rat S1P1 receptor assessed as cAMP accumulation by HTRF assay; type: functional; summary of the method: as §1
[23] = target: Sphingosine 1-phosphate receptor 1 (Rattus norvegicus) (UniProt P48303); assay: Agonist activity at rat S1P1 receptor assessed as cAMP accumulation by HTRF assay relative to S1P; type: functional
[24] = target: Sphingosine-1-phosphate receptor 1 (Canis lupus familiaris, UniProt W5VNF7); assay: Agonist activity at dog S1P1 receptor assessed as cAMP accumulation by HTRF assay; type: functional; summary of the method: as §1
[25] = target: Sphingosine-1-phosphate receptor 1 (Canis lupus familiaris) (UniProt W5VNF7); assay: Agonist activity at dog S1P1 receptor assessed as cAMP accumulation by HTRF assay relative to S1P; type: functional
[26] = target: Sphingosine 1-phosphate receptor 1 (Macaca mulatta, UniProt H9EUW9); assay: Agonist activity at monkey S1P1 receptor assessed as cAMP accumulation by HTRF assay; type: functional; summary of the method: as §1
[27] = target: Sphingosine 1-phosphate receptor 1 (Macaca mulatta) (UniProt H9EUW9); assay: Agonist activity at monkey S1P1 receptor assessed as cAMP accumulation by HTRF assay relative to S1P; type: functional
[28] = target: Voltage-gated inwardly rectifying potassium channel KCNH2 (Homo sapiens, UniProt Q12809); assay: Binding affinity to human ERG
Rattus norvegicus [29] = species: Rattus norvegicus; assay: Toxicity in telemeterized rat assessed as effect on cardiovascular function; type: organism-based, Heart; details: in vivo
Cytochrome P450 2C9 = Cytochrome P450 2C9 (Homo sapiens, UniProt P11712); assay: Inhibition of CYP2C9 (unknown origin); type: ADME
Cytochrome P450 3A4 = Cytochrome P450 3A4 (Homo sapiens, UniProt P08684); assay: Inhibition of CYP3A4 (unknown origin); type: ADME
Cytochrome P450 2D6 = Cytochrome P450 2D6 (Homo sapiens, UniProt P10635); assay: Inhibition of CYP2D6 (unknown origin); type: ADME
Cytochrome P450 1A2 = Cytochrome P450 1A2 (Homo sapiens, UniProt P05177); assay: Inhibition of CYP1A2 (unknown origin); type: ADME
Cytochrome P450 2C19 = Cytochrome P450 2C19 (Homo sapiens, UniProt P33261); assay: Inhibition of CYP2C19 (unknown origin); type: ADME
[30] = Drug level in rat plasma at 1 mg/kg, po dosed for 6 consecutive days; type: ADME, organism-based; set-up: dose 1 mg/kg, route oral
Summary of the method: (§3)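 Repeat-dose rat CNS distribution: 1.0 mg/kg given on six consecutive days. Plasma, brain and CSF were sampled over the 24 h after the last dose. Average concentrations in brain and plasma gave the brain-to-plasma ratio.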

[31] = Drug level in rat brain at 1 mg/kg, po dosed for 6 consecutive days; type: ADME, organism-based; set-up: dose 1 mg/kg, route oral; details: read-out: Drug uptake; summary of the method: as §3
[32] = Ratio of drug level in rat brain to plasma at 1 mg/kg, po dosed for 6 consecutive days; type: ADME, organism-based; set-up: dose 1 mg/kg, route oral; details: read-out: BPR; summary of the method: as §3
[33] = Cmax rat at 1000 mg/kg, po; type: ADME, organism-based; set-up: dose 1000 mg/kg, route oral; details: in vivo
Mus musculus [34] = species: Mus musculus; assay: Reduction in lymphocyte count in mouse; type: functional, organism-based; summary of the method: as §2
Mus musculus [35] = assay: Prevention of severity of disease in C57Bl/6 mouse experimental autoimmune encephalomyelitis model of multiple sclerosis at 1 mg/kg dosed for 24 days; type: functional, organism-based; set-up: dose 1 mg/kg
Summary of the method: (§4)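 Female C57Bl/6 mice with EAE, a demyelinating autoimmune disease induced to model MS, given compound orally at 0.1, 0.3 or 1.0 mg/kg for 24 days alongside a vehicle group. Clinical scoring began on day 10: 0 healthy; 1 limp tail or hind-limb weakness; 2 limp tail plus limb weakness, or weakness of ≥2 limbs; 3 severe limb weakness or single-limb paralysis; 4 paralysis of ≥2 limbs; 5 death. Mean group score reported.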

Mus musculus [36] = assay: Reduction of disease index score in C57Bl/6 mouse experimental autoimmune encephalomyelitis model of multiple sclerosis at 0.1 to 0.3 mg/kg dosed for 24 days; type: functional, organism-based; summary of the method: as §4
Mus musculus [37] = assay: Reduction of disease index score in C57Bl/6 mouse experimental autoimmune encephalomyelitis model of multiple sclerosis at 0.1 mg/kg dosed for 24 days; type: functional, organism-based; set-up: dose 0.1 mg/kg; summary of the method: as §4
[38] = Activation of Inward rectifier potassium channel in human atrial myocytes; type: cell-based; details: Cardiac atrium
[39] = Solubility in water in crystal phase; type: physicochemical
[40] = Solubility in water in L-lysine adduct form; type: physicochemical
[41] = tested on: P2Y purinoceptor (Rattus norvegicus); assay: Binding affinity to P2Y purinoceptor (rat) by [35S]dATPalphaS competitive binding assay

T1 sequence (P21453 whole entry): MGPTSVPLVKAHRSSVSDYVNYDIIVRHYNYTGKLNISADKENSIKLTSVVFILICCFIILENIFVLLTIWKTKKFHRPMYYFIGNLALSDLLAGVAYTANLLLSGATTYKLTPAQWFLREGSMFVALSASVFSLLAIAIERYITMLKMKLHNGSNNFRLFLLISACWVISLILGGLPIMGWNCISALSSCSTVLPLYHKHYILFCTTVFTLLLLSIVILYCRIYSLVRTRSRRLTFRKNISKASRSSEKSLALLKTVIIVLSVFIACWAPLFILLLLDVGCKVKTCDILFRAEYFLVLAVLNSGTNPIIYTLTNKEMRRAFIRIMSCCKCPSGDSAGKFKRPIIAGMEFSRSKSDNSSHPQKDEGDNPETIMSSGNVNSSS
T4 sequence (Q9H228 whole entry): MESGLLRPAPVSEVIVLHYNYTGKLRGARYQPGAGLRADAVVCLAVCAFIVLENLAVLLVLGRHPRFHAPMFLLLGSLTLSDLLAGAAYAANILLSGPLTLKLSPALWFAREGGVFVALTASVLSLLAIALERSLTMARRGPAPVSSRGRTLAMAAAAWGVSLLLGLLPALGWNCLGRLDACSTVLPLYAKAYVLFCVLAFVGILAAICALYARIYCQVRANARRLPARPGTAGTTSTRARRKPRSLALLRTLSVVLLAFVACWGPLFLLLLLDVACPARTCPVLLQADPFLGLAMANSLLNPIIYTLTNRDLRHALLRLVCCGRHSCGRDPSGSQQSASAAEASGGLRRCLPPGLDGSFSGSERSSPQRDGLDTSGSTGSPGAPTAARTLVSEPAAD
Chain of Sphingosine 1-phosphate receptor 1 (Macaca mulatta) (H9EUW9 as listed by the source): as the sequence (P21453 whole entry) above, with P3S, H12L, I37T, K41R, S189P, I241M, E365D counted along it
Chain of Sphingosine 1-phosphate receptor 1 (Macaca mulatta, UniProt H9EUW9) (H9EUW9 whole entry): as the sequence (P21453 whole entry) above, with P3S, H12L, I37T, K41R, S189P, I241M, E365D counted along it
Chain of Sphingosine 1-phosphate receptor 1 (Mus musculus, UniProt O08530) (O08530 whole entry): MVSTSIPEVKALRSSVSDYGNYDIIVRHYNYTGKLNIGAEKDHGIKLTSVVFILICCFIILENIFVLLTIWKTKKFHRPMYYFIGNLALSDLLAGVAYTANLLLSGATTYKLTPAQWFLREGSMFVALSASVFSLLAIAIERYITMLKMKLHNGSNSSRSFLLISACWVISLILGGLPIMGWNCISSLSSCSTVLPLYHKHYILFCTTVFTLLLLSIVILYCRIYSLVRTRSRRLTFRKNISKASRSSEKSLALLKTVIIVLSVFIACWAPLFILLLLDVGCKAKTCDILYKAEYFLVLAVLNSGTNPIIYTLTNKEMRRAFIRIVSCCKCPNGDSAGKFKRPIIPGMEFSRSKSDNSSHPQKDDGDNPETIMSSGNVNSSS
Chain of Sphingosine 1-phosphate receptor 1 (Mus musculus) (O08530 whole entry): as above
Chain of Sphingosine 1-phosphate receptor 2 (O95136 whole entry): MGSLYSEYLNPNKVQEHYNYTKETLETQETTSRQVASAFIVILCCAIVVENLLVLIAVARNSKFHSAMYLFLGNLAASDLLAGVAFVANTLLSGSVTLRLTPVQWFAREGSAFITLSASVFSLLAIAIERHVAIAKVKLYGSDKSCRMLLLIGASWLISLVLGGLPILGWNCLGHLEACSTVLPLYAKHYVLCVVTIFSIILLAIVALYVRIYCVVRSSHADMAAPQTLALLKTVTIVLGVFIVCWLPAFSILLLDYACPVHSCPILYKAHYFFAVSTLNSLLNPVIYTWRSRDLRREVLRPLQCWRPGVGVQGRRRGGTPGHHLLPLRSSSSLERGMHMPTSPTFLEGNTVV
Chain of Cytochrome P450 2D6 (P10635 whole entry): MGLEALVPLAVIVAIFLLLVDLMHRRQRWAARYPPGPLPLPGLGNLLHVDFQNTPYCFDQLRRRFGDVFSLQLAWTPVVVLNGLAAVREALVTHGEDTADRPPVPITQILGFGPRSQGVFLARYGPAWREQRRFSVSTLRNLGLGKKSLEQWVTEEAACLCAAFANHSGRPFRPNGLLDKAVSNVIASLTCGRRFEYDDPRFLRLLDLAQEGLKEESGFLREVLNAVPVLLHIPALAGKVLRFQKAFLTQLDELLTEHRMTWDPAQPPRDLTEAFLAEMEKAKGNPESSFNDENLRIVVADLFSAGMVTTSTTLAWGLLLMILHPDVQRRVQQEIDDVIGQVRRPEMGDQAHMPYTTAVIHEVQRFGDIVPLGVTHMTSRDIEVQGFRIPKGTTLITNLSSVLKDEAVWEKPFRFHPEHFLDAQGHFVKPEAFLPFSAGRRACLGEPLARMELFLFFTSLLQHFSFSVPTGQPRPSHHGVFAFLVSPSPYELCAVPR
Chain of Cytochrome P450 2C9 (P11712 whole entry): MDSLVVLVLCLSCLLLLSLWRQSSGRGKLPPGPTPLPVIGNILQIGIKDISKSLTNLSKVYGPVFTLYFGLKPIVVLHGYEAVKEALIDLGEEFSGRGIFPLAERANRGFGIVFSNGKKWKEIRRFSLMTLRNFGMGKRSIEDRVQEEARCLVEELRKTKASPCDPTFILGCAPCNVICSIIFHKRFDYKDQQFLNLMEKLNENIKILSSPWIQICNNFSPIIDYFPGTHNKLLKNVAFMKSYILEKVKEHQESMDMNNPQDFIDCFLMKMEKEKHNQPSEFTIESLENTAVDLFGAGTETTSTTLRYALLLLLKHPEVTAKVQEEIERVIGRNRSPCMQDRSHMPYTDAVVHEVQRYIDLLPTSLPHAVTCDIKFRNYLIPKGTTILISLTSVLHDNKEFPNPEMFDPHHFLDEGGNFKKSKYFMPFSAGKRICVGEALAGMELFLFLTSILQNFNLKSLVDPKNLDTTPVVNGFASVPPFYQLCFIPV
Chain of Cytochrome P450 2C19 (P33261 whole entry): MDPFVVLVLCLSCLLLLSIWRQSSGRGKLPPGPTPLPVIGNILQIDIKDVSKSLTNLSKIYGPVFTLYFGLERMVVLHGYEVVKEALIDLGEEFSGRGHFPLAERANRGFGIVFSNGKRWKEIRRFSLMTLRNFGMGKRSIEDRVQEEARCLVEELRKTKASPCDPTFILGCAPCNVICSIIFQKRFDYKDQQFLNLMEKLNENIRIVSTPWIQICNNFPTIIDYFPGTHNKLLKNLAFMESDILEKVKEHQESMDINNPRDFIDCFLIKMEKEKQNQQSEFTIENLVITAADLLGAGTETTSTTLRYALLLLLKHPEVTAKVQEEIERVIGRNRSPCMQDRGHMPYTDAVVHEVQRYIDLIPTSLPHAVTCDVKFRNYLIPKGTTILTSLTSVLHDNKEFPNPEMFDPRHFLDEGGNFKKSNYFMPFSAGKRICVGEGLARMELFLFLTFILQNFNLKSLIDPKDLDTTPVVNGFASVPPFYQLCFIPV
Chain of Cytochrome P450 1A2 (P05177 whole entry): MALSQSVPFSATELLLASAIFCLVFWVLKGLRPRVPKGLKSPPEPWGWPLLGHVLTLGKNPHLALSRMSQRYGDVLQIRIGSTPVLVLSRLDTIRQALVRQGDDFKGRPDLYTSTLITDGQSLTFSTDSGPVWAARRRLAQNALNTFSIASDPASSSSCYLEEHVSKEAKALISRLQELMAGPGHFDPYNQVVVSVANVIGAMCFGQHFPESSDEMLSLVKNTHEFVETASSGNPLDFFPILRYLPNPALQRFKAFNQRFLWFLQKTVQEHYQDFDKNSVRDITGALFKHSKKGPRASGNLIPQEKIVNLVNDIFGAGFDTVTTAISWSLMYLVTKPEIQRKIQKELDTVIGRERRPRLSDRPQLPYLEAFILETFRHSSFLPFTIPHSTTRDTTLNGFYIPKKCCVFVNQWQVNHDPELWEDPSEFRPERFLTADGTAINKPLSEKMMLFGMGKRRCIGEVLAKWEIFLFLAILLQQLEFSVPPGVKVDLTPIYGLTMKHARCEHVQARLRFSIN

Q: Which EC50 [1] does the source give for CC(C)Oc1ccc(COc2ccc3c(c2)c(Cl)c2n3CC[C@@H]2CC(=O)O)cc1C(F)(F)F here?
A: 0.021 nM

Q: And the Emax [2]?
A: 99%

Q: And the EC50 [3]?
A: 0.62 nM

Q: What about the Emax [4] of the same compound?
A: 112%

Q: And the EC50 [5]?
A: > 10000 nM

Q: What about the EC50 [6] of the same compound?
A: > 10000 nM

Q: And the EC50 [7]?
A: 85 nM

Q: What about the Emax [8] of the same compound?
A: 29%

Q: And the EC50 [9]?
A: 19 nM

Q: And the Emax [10]?
A: 59%

Q: What about the clearance [11] of the same compound?
A: 1.54 mL/min/kg

Q: What about the Vd [12] of the same compound?
A: 0.831 L/kg

Q: And the Cmax [13]?
A: 584 ng/mL

Q: What about the Tmax [14] of the same compound?
A: 4.67 h

Q: What about the AUC(0-inf) [15] of the same compound?
A: 6160 ng·h/mL

Q: What about the half-life [16] of the same compound?
A: 5.09 h

Q: And the bioavailability [17]?
A: 56.6%

Q: What about the Kp [18] of the same compound?
A: 0.27

Q: And the IC50 (Rattus norvegicus [19])?
A: 0.0254 µg/mL (≈ 0.0527 µM)

Q: And the EC50 [20]?
A: 0.064 nM

Q: What about the Emax [21] of the same compound?
A: 95%

Q: What about the EC50 [22] of the same compound?
A: 0.05 nM

Q: And the Emax [23]?
A: 81%

Q: And the EC50 [24]?
A: 0.049 nM

Q: And the Emax [25]?
A: 59%

Q: What about the EC50 [26] of the same compound?
A: 0.058 nM

Q: And the Emax [27]?
A: 84%

Q: And the Activity [28]?
A: Not Active

Q: What about the Activity (Rattus norvegicus [29]) of the same compound?
A: Non-toxic

Q: And the IC50 (Cytochrome P450 2C9)?
A: > 50000 nM

Q: What about the IC50 (Cytochrome P450 3A4) of the same compound?
A: > 50000 nM

Q: And the IC50 (Cytochrome P450 2D6)?
A: > 50000 nM

Q: And the IC50 (Cytochrome P450 1A2)?
A: > 50000 nM

Q: And the IC50 (Cytochrome P450 2C19)?
A: > 50000 nM

Q: What about the concentration at 6 days [30] of the same compound?
A: 352 ng/mL

Q: What about the concentration at 6 days [31] of the same compound?
A: 568 ng/mL

Q: And the Kp at 6 days [32]?
A: 1.61

Q: What about the Cmax [33] of the same compound?
A: 72200 ng/mL

Q: What about the IC50 (Mus musculus [34]) of the same compound?
A: 0.0183 µg/mL (≈ 0.038 µM)

Q: And the Activity (Mus musculus [35])?
A: Active

Q: And the Activity (Mus musculus [36])?
A: Dose-dependent effect

Q: And the Activity (Mus musculus [37])?
A: inactive

Q: And the EC50 [38]?
A: 8.9 nM

Q: And the solubility [39]?
A: < 0.001 mg/mL

Q: And the solubility [40]?
A: > 100 mg/mL

Q: What about the IC50 [41] of the same compound?
A: Not Active
